# Bioassay records: PubChem BioAssay, several laboratories
# Only some compounds are listed: those with a hit (about 2.9% of all), similar ones and a draw of the others.
# CRFBP-R2 block = antagonists of CRF-BP/CRF-R2 complex, primary screen, cell-based, HEK293, calcium dye fluorescence, uHTS; AID 588475, 2011; 350,000 tested, 0.59% active; inhibition, % at 11.8 µM; CRF-induced calcium fluorescence;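 active means inhibition of the ligand-induced calcium signal above about 50% at the single tested concentration, limit read from the data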
# proKLK7 act = proKLK7 zymogen activators, primary screen, biochemical, fluorescence intensity; Kallikrein-7 (Homo sapiens), P49862; purified proKLK7, EDANS-DABCYL substrate fluorescence; 100% is mature enzyme control, 0% vehicle; activation, % at 7 µM; 370,000 tested, 0.9% active;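 active means activation above the mean of all tested compounds plus 3 SD, computed per campaign excluding outliers beyond control limits, cut at about 13% in these data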
# Target sequence (P49862 whole entry, looked up): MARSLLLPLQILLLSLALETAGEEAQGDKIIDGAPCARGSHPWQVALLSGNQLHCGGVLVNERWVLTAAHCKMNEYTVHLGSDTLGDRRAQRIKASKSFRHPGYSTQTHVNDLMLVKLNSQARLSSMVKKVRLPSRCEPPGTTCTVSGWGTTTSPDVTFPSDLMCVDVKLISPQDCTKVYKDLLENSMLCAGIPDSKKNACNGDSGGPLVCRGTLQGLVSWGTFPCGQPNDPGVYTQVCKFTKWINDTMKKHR
# DDE Tn6 FP inh = inhibitors of Tn6 peptide binding to fibrin DD(E), primary screen, biochemical, fluorescence polarization, human fibrin, Tn6 probe; inhibition, % at 8.3 µM; Fibrin DD(E) TRITC-Tn6 fluorescence polarization displacement; AID 720509, 2013; Fibrinogen beta chain (Homo sapiens), P02675; 370,000 tested, 0.21% active;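 active means inhibition above a per-campaign cutoff: mean of compounds within control limits plus 3 SD, cut at about 15% in these data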;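 further: 0% = median of all compound wells on the plate and 100% = blocking peptide control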
# NRP1-CendR mod = modulators of CendR peptide binding to NRP-1, primary screen, biochemical, fluorescence polarization, uHTS; FAM-RPARPAR peptide binding to NRP-1; inhibition, % at 25 µM; 360,000 tested, 0.85% active; AID 602438, 2012;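 active means inhibition or corrected inhibition above about 18%, plus a signal ratio from 0.5 to 1.5, limit read from the data, passing the limit was not always enough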
# CRFBP-R2 agonist = agonists of CRF-BP/CRF-R2 complex, primary screen, cell-based, HEK293, calcium dye fluorescence, uHTS. 350,000 tested, 0.46% active. AID 588473, 2011. activation, % at 13.2 µM. calcium dye fluorescence (FLIPR); percent of saturating CRF peptide response;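 active means activation of at least 50%, plus an integration ratio under a set limit after plate pattern correction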;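 further: plate controls were neutral control wells without compound for no effect and CRF at EC100 for full effect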
# DDE Tn7 FP inh = inhibitors of Tn7 peptide binding to fibrin DD(E), primary screen, biochemical, fluorescence polarization, human fibrin, Tn7 probe; inhibition, % at 8.3 µM; AID 720508, 2013; FP displacement of FITC-Tn7 peptide from fibrin DD(E); 0% = median of compound wells per plate; 370,000 tested, 0.13% active; Fibrinogen beta chain (Homo sapiens), P02675;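 active means inhibition above the mean of compounds falling within the control limits plus 3 SD of them, cut at about 14% in these data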;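 further: 0% = plate median of compound wells and 100% = 10 µM Aha-Tn7 peptide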
#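 Test system: human clot-derived fibrin DD(E) complex / Quantity: 2 µM final DD(E) protein / Incubation: 10 min plus 3 h, room temperature / Measured by: fluorescence polarization / Benchmarks: high control of 10 µM Aha-Tn7 peptide / Replicates: singlicate testing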
# An asterisk follows results filed as active; nt = not tested or not shown.
SMILES,CRFBP-R2 block,proKLK7 act,DDE Tn6 FP inh,NRP1-CendR mod,CRFBP-R2 agonist,DDE Tn7 FP inh
Brc1ccc(-c2nnc3c4ccccc4nc(N4CCOCC4)n23)cc1,-69,0,6,-7,-6,11
C#CCOCCOCCOCCNc1nc(N2CCN(C(=O)[C@H]([C@@H](C)CC)n3cc(CCCCN)nn3)CC2)nc(N2CCN(C(=O)[C@H](Cc3ccc(O)cc3)n3cc(CCO)nn3)CC2)n1,nt,nt,-1,nt,nt,-5
Cn1c(=O)c2cc(S(=O)(=O)N3CCN(c4ccc(F)cc4)CC3)ccc2n(C)c1=O,nt,0,2,nt,nt,4
Nc1n[nH]c2cc(=O)n(-c3cccc(C(F)(F)F)c3)nc12,-18,1,-8,0,16,-2
CCN(CC)c1ccc2cc(-c3nnc(-c4ccccc4)o3)c(=O)oc2c1,-155,-3,-1,133,192*,-7
CCN(CC)C(=O)CC[C@H]1CC[C@]2(CCCN(C(=O)C(C)(C)C)C2)O1,nt,0,3,nt,nt,1
CCC/C(=N\NC(=O)C1CC1)c1ccccc1,65*,0,0,0,-2,1
O=C(C1CCN(c2cncnc2)CC1)N1CCCC1,nt,0,13,nt,nt,7
COC(=O)[C@H](CC(C)C)NS(=O)(=O)N(Cc1ccccc1)[C@@H](CC(C)C)C(=O)OC,2,1,-2,28*,4,5
CC(C)=CCC/C(C)=C/CNC(=O)C[C@H]1C[C@H](C(=O)N2CCCCC2)[C@@]2(CCc3ccccc3)c3[nH]c4cc(-c5ccco5)ccc4c3CCN2C1=O,6,nt,nt,-34,2,nt
COC(=O)CCC(=O)Nc1cccc2c(NC(=O)CCC(=O)OC)cccc12,-8,0,-1,21*,0,3
CC1=[N+](C)N(c2ccccc2)C(=O)C1N=Cc1ccccc1Cl (stereo not drawn),-11,0,1,18*,4,2
COc1ccc(C(CCNCc2ccc(N(C)C)cc2)c2ccccc2)cc1 (stereo not drawn),-15,0,-2,2,0,5
CCCCOCCCNC(=O)C[C@H]1C[C@@]2(C(=O)OC)C(=C[C@H](C(C)C)O[C@@H]2C2CC2)N(Cc2cccc3ccccc23)C1=O,nt,1,-5,nt,nt,-1
COc1cccc(C(=O)Nc2ccccc2F)c1,26,0,0,6,-1,-5
O=C1CC(c2cccc(F)c2)SC(N(c2ccccc2)c2ccccc2)=N1 (stereo not drawn),85*,nt,nt,0,-1,nt
O=C(OCc1ccccc1)N1C[C@H](O)[C@H](O)C[C@@H]1c1c(Cl)cccc1Br,nt,0,0,20*,nt,-4
Cc1ccc(-n2c(C)nnc2SCC(=O)Nc2ccccc2)cc1,14,0,-1,20*,-1,-3
O=C1CC(c2ccccc2)Sc2nc(-c3ccccc3)c(-c3ccccc3)n21 (stereo not drawn),-12,0,5,0,-1,7
C[C@H](CO)N1C[C@H](C)[C@@H](CN(C)C(=O)Nc2ccc3c(c2)OCO3)Oc2c(NS(=O)(=O)c3ccc(F)cc3)cccc2C1=O,4,-1,-5,31*,-2,-1
CCOC(=O)NN1C(=O)c2ccccc2NC1c1ccc(N(C)C)cc1 (stereo not drawn),-2,6,-1,11,-1,1
COC(=O)c1cc2c(c3c4cc(OC)ccc4n(S(=O)(=O)c4ccc(OC)cc4)c13)C(=O)N(Cc1ccco1)C2,nt,-15,1,nt,nt,9
NS(=O)(=O)c1ccc(N/N=C/c2ccc(C(=O)O)cc2)c([N+](=O)[O-])c1,-8,0,5,16,-2,-6
Cc1cc(/C=c2\sc3nc4ccccc4n3c2=O)c(C)n1-c1ccc(C(=O)O)cc1,21,0,4,-132,2,6
Nc1ccc(C(=O)Nc2ccc(Nc3ccncc3)cc2)c([N+](=O)[O-])c1,13,0,-6,27*,0,0
SMILES,CRFBP-R2 block,proKLK7 act,DDE Tn6 FP inh,NRP1-CendR mod,CRFBP-R2 agonist,DDE Tn7 FP inh
Nc1nc(SCC(=O)Nc2cccc([N+](=O)[O-])c2)n[nH]1,4,0,4,7,0,-2
Cc1ccc(CNS(=O)(=O)c2ccc(-c3cnc(C4CC4)o3)cc2)cc1,-4,0,1,21*,1,-7
O=C1CC(c2ccccc2)SC(N(c2ccccc2)c2ccccc2)=N1 (stereo not drawn),56*,0,-3,9,-3,3
COc1cc(-c2n[nH]c(=S)n2/N=C/c2cccn2C)cc(OC)c1OC,-18,0,1,13,104*,-5
CCCCCCn1cc(CN2CC=CS2(=O)=O)nn1,nt,0,-5,nt,nt,-5
CC(=O)C[C@H](O)CC(=O)[C@H]1OC(=O)[C@H](C)C/C=C\Cc2ccccc21,3,0,2,25*,2,-7
Cc1ccc(-c2cc(C(=O)NN=Cc3cccc4ccccc34)[nH]n2)cc1C,nt,-11,7,nt,nt,-5
CC(C)[C@H]1COCCS(=O)(=O)N1Cc1cccc(Cl)c1,-5,1,-3,27*,-1,1
O=C1S/C(=C\c2ccc(O)c([N+](=O)[O-])c2)C(=O)N1Cc1cccc([N+](=O)[O-])c1,92*,0,-7,-3,5,-8
CN1CC(O)([C@H](Cc2ccccc2)NC(=O)OC(C)(C)C)OCC1C(=O)NCc1cccc2ccccc12 (stereo partly drawn),nt,nt,-8,nt,nt,3
COc1ccc(Nc2ccccc2)c(C)c1,50*,nt,nt,-8,0,nt
COc1ccc2cc(/C=C3\SC(=S)NC3=O)c(N3CCOCC3)nc2c1,22,-1,-1,-81,4,4
COc1ccc2nc3ccccc3nc2c1N,2,1,-3,29*,0,0
COc1cccc2c1cc1c(=O)n(CC(=O)N3CCCCCC3)nc(C)n12,4,1,6,24*,1,-2
N#Cc1ccc(CSC2=NCCN2)cc1,104*,0,-5,3,-1,-1
Cc1cccc(-n2ncc3c2CCCC3NC(=O)CCN2CCCCO2)c1C (stereo not drawn),-1,0,-1,23*,-1,-2
Cc1[nH]c2ccccc2c1C(=O)CN1C(=O)NC(C)(c2ccc(Cl)cc2Cl)C1=O (stereo not drawn),-199,0,-10,-29,67*,-7
[O-][n+]1c2ccccc2[n+]([O-])c2cc(O)ccc21,6,1,16*,9,-1,-5
COC(=O)C(C(=O)OC)c1ccccc1[N+](=O)[O-],5,1,0,31*,0,-3
Cc1oc(-c2ccc(Cl)cc2)cc1C(=O)O,6,0,-2,44*,-1,-4
